We go through 14 molecules from ChEMBL document CHEMBL3085758, “A stereoselective approach to peptidomimetic BACE1 inhibitors” (Eur J Med Chem, 2013).

A value given as a limit tells only on which side of the number the result lay.

In general, IC50 refers to the midpoint of a concentration-inhibition curve.

The target of assay [1] is T1, Beta-secretase 1 (Homo sapiens, UniProt P56817). Nature of the assay: Inhibition of human recombinant BACE1 using [acetyl-C(W8044Eu)-EVNLDAEFK-QSY7] as substrate by TR-FRET assay. The method in brief:
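Enzyme (6 nM) incubated with 200 nM europium-labelled TR-FRET substrate in 50 mM NaOAc, 0.005% Triton X-100, pH 4.5; inhibitors in 3.3% DMSO. Time-resolved fluorescence read at excitation 330 nm, emission 615 nm; IC50 from concentration-response curves, mean of at least 3 experiments.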
On the technique in general: Time-resolved FRET reads energy transfer from a long-lived donor to a nearby acceptor.

Assay [2] deals with T1, Beta-secretase 1. Description: Inhibition of BACE1 in human SH-SY5Y cells expressing APP NFEV and wild-type alpha cleavage site assessed as generation of EV40/EV42 by electrochemiluminescence assay. In kind it is cell-based. The method in brief: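 SHSY5Y cells expressing APP NFEV with wild-type alpha-cleavage site. Compounds started at […], then 3-fold dilutions (10 points). IC50 determined against generation of sAPPb NF and EV40 and EV42 peptides. Run at Merck RL.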

The target in assay [3] is T1, Beta-secretase 1. Description: Inhibition of BACE1 in HEK293 cells expressing APP NFEV and APP K612V mutant assessed as generation of EV40/EV42 by electrochemiluminescence assay. In kind it is cell-based. The method in brief:
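HEK293 cells carrying a proprietary APP construct with modified BACE cleavage sequence (NFEV) and K612V alpha-site mutation. Compounds started at […], then 3-fold dilutions (10 points). IC50 determined against generation of sAPPb NF and EV40 and EV42 peptides. Run at Merck RL.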

Assay [4] has as its target T1, Beta-secretase 1. Nature of the assay: Selectivity ratio of IC50 for BACE1 in human SH-SY5Y cells to IC50 for BACE1 in HEK293 cells. In kind it is cell-based.

T1 sequence (P56817 whole entry): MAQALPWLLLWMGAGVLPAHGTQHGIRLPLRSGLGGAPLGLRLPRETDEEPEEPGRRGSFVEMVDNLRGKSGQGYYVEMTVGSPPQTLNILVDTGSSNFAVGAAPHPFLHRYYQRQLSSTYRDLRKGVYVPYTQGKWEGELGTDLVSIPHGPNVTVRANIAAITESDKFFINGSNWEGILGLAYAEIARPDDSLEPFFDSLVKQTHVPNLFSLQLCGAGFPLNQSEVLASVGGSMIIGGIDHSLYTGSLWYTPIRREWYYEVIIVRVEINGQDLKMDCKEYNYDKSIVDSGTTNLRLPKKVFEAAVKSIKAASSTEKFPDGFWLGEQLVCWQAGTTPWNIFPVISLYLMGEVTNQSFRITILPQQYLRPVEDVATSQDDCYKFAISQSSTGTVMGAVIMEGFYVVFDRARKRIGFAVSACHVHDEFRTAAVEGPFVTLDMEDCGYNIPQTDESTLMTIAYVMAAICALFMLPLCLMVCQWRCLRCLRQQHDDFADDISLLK

Regarding `CC(C)(C)OC(=O)N(C[C@H](O)c1cccc(NC(=O)[C@@H](NC(=O)OCc2ccccc2)c2ccccc2)c1)[C@H](CO)c1ccccc1`, the IC50 on Beta-secretase 1 [1] (read-out: IC50) was determined as 9.2 µM. On the same count and under the same terms, then `CC(C)(C)OC(=O)N1CCN(c2ccc(-c3ccccc3)c3c2NC(=O)[C@H](c2ccccc2)N=C3)CC1`, with 12.8 µM. `O=C1Nc2c(N3CCNCC3)ccc(-c3ccccc3)c2C=N[C@H]1c1ccccc1`: the IC50 entry at Beta-secretase 1 [1] is “Not Active”.

Take `CC(C)(C)OC(=O)N1CCN(c2cccc3c2NC(=O)[C@H](c2ccccc2)N=C3)CC1`: the IC50 result on Beta-secretase 1 [1] is reported as “Not Active”. As for `CC(C)(C)OC(=O)N(C[C@H](O)c1cccc(NC(=O)[C@@H](NC(=O)OCc2ccccc2)c2ccccc2)c1)[C@H](CO)Cc1ccccc1`, on Beta-secretase 1 [1] (read-out: IC50), the IC50 worked out at 6.4 µM.

Consider `CC(C)(C)OC(=O)N1CCN(c2ccc(-c3ccccc3)c(C=O)c2NC(=O)[C@@H](NC(=O)OCC2c3ccccc3-c3ccccc32)c2ccccc2)CC1`, for which the IC50 on Beta-secretase 1 [1] (read-out: IC50) stood at 14.8 µM. `CC(C)(C)OC(=O)N(Cc1ccccc1)C[C@@H](O)c1cccc(NC(=O)[C@H](NC(=O)OCc2ccccc2)c2ccccc2)c1`: the results for the IC50 at Beta-secretase 1 [1] (read-out: IC50), at Beta-secretase 1 [2] and on Beta-secretase 1 [3] were 4.7 µM, > 100 µM and > 10 µM, respectively. The Ratio IC50 at Beta-secretase 1 [4] is 10.

For the molecule `O=C(N[C@H](C(=O)Nc1cccc([C@@H](O)CN[C@H](CO)Cc2ccccc2)c1)c1ccccc1)OCc1ccccc1`, the IC50 on Beta-secretase 1 [1] (read-out: IC50) is 7.5 µM. On the same count and under the same terms, the result for `CC(C)(C)OC(=O)N(Cc1ccccc1)C[C@H](O)c1ccc(C(=O)c2ccccc2)c(NC(=O)[C@H](NC(=O)OCc2ccccc2)c2ccccc2)c1` reads 18.1 µM. On to `CC(C)(C)OC(=O)N(Cc1ccccc1)C[C@H](O)c1cccc(NC(=O)c2cccc3ccccc23)c1`, for which the IC50 at Beta-secretase 1 [1] (read-out: IC50) was 4.9 µM; at Beta-secretase 1 [2] it was 11 µM; on Beta-secretase 1 [3] it was > 7 µM. `CC(C)(C)OC(=O)N(Cc1ccccc1)C[C@H](O)c1ccc(C(=O)c2ccccc2)c(NC(=O)[C@@H](NC(=O)OCc2ccccc2)c2ccccc2)c1`: the IC50 on Beta-secretase 1 [1] (read-out: IC50) was determined as 14.9 µM. Still for that read-out and setting: the result for `CC(C)(C)OC(=O)N1CCN(c2cccc(C=O)c2NC(=O)[C@@H](NC(=O)OCc2ccccc2)c2ccccc2)CC1` reads 14.3 µM; that for `CC(C)(C)OC(=O)N(Cc1ccccc1)C[C@@H](O)c1cccc(NC(=O)[C@@H](NC(=O)OCc2ccccc2)c2ccccc2)c1`, 5.2 µM.

On to `CC(C)(C)OC(=O)N1CCN(c2ccc(-c3ccccc3)c3c2NC(=O)[C@H](c2ccccc2)NC3)CC1`, for which the IC50 entry on Beta-secretase 1 [1] is “Not Active”.
